In the library only some 2.6% were active in any assay of this set; here they are far more common.
XiGFP reactiv = activators of X-chromosome reactivation in mouse fibroblasts; 360,000 tested, 0.055% active; activation, % at 7.58 µM; AID 743238; XiGFP mouse fibroblasts, % GFP-positive cells imaging, 3 d; cells co-treated with 5-aza-dC sensitizer; scaled so ellipticine positive control = 100%;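 active means mean normalized replicate activation at least 10% and every replicate at or above 10%; inconclusive means only one of the two criteria met; inactive means mean below 10% and not all replicates reach 10%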;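 further: 0% = median of on-plate neutral control wells and 100% = ellipticine 6 µM median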
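System: 68-5-11 XiGFP fibroblast line | Buffer or medium: DMEM containing 5-aza-dC | Compound: Single point | Times: Compounds 3 days, fix/stain 15 min at room temperature | Benchmarks: Positive control ellipticine, 6 µM final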
Vif inh = blocks HIV Vif function; HEK293T cells, Vif self-association by quenched fluorescence, imaging, 24 h; inhibition, % at 7.49 µM; 340,000 tested, 0.35% active; in the data active means inhibition above about 50%, passing the limit was not always enough; inconclusive means no clear call, values can overlap the other calls; inactive means below about 31%
MITF TRPM1 HTS = MITF TRPM1 promoter activation in melanoma cells; activation, % at 12.5 µM; AID 588334; SK-MEL-5 TRPM1-promoter luciferase, 24 h; % of positive control, neutral wells = 0; 300,000 tested, 0.75% active;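 active means mean activation of at least 80% with every replicate also reaching 80%; inconclusive means mean reaches 80% but some replicate falls short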;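 further: 0% = neutral control wells and 100% = parthenolide positive control wells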
Wnt bcat act = activates Wnt/beta-catenin signaling in a reporter cell assay | activator, plate reader | activation, % at 9.35 µM | AID 743398 | 300,000 tested, 1.2% active; in the data active means activation above about 30%, passing the limit was not always enough; inconclusive means no clear call, values can overlap the other calls;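 further: 0% = neutral control wells and 100% = positive control wells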
esBAF inh = inhibitors of esBAF chromatin remodeling in mouse ES cells; reporter increase, % at 12.5 µM; Bmi1-luciferase knock-in reporter, 24 h; 100% = twice the neutral-well signal; 350,000 tested, 2% active; in the data active means activation above about 40%; inconclusive means no clear call, values can overlap the other calls;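 further: 0% = median of the plate's neutral control wells and 100% = double that signal; a rise in the Bmi1 reporter signal indicates esBAF inhibition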
An asterisk follows results filed as active; u = inconclusive; x = no result shown.

SMILES	XiGFP reactiv	Vif inh	MITF TRPM1 HTS	Wnt bcat act	esBAF inh
O=c1oc2ccccc2cc1NCc1ccccc1O	0.3	-6.9	96.4*	19.8	63.3*
COc1ccc(C(=O)/C=C/Nc2ccc(C)cn2)cc1OC	x	u	18.1	x	60.5*
CC(NC(=O)/C(C#N)=C/c1ccc(C(=O)O)cc1)c1ccccc1 (stereo not drawn)	0.0	1.0	8.8	1.4	x
CCOC(=O)/C(C#N)=C1/C=CN(c2ccc(C)cc2)C=N1	x	4.4	60.1	20.5	47.3*
CC(C)(C)c1csc(N/N=C/c2cccnc2)n1	0.0	-5.6	57.8	12.4	33.8*
Cc1ccc(Nc2nnc(-c3ccccc3N)o2)cc1C	0.5	-9.4	x	36.5*	x
COc1cccc(-c2cc(C(=O)Nc3cccnc3Cl)no2)c1	0.0	11.3	59.2	16.4	5.2
CCOC(=O)c1sc2ccccc2c1OC(=O)c1ccccc1OC	0.0	18.4	-3.3	x	15.2
COc1ccc2nc(NC3=NCCC3)sc2c1	x	x	64.5	57.5*	57.5*
CSCCC(NC(=O)c1ccco1)C(=O)NC1CCC(C)CC1 (stereo not drawn)	0.4	-5.4	112.0*	23.6	62.0*
Cc1csc(N/N=C/c2c(F)cccc2Cl)n1	0.0	0.0	18.8	8.3	44.9*
CCOC(=O)c1sc(Nc2ccc(F)cc2)nc1C	0.0	x	24.6	-4.8	x
CCCCCN1CC(O)=C(c2nc3ccccc3[nH]2)C1=N	0.0	6.4	52.4	7.0	x
O=c1oc2c(O)cccc2cc1-c1nc2ccccc2[nH]1	0.4	18.8	44.5	35.9*	-0.4
COC(=O)c1cccc(NC(=O)c2ccc(OC)c(Cl)c2)c1	0.0	8.9	52.9	11.2	27.1
CCCc1cc(=O)oc2cc(OCc3ccc(C(=O)O)cc3)ccc12	0.0	-5.3	23.4	4.7	53.1*
O=C1CC(c2ccc(O)cc2)Oc2ccccc21 (stereo not drawn)	0.0	-8.2	82.9*	-2.4	24.2
CC(=O)Nc1ccc(Sc2ccc([N+](=O)[O-])o2)cc1	0.3	116.4*	-92.9	-11.5	-66.6
Cc1nc(N=Nc2ccc(O)cc2)n[nH]1	-0.2	-2.7	38.3	43.8*	4.4
COc1cccc(NC(=O)c2cccc(C)c2[N+](=O)[O-])c1	0.2	-2.5	30.6	33.4*	x
O=C(NC1CC1)c1ccc2c(Cl)c3c(nc2c1)CCCC3	-0.1	-3.7	71.5	22.0	47.1*
Cc1ccc(NC(=O)C(=O)NCCCN2CCCC2=O)cc1	0.2	-1.6	55.9	42.7*	x
COc1ccc(S(=O)(=O)N2CCN(CC(O)CN3CCOCC3)CC2)cc1 (stereo not drawn)	-0.4	22.8	0.4	53.1*	-11.7
CN(C)c1ccc(/C=N/N2CCN(c3ccccn3)CC2)cc1	0.3	0.6	x	43.3*	x
CCC(=O)N1C[C@H](C)[C@@H](OC)CN(C)C(=O)c2cc(NC(=O)c3ccc(F)cc3)ccc2OC[C@@H]1C	0.2	x	x	x	7.2
SMILES	XiGFP reactiv	Vif inh	MITF TRPM1 HTS	Wnt bcat act	esBAF inh
CCOc1ccc(OCCN2C(=O)c3ccccc3C2=O)cc1	0.0	-9.8	75.5	2.4	62.9*
Cc1ccc(S(=O)(=O)NCC[C@H]2CC[C@@H](NC(=O)c3cccc(F)c3)[C@@H](CO)O2)cc1	-0.3	x	x	x	1.9
Cc1nc2cc(OCc3cc(C(=O)NC(C)c4cnn(C)c4)no3)ccc2s1 (stereo not drawn)	-0.1	x	30.1	5.4	x
Cn1c(NCCc2ccncc2)nc2cc(-c3ccccc3)sc2c1=O	-0.1	13.5	x	-1.0	56.4*
COc1cc2c3nnc(-c4ccc(F)cc4)c-3cn(Cc3cccc(F)c3)c2cc1OC	x	1.8	-72.8	x	x
O=c1[nH]c(NNC(=S)NCc2ccccc2)nc2c1C1(CCCCC1)Cc1ccccc1-2	0.0	-3.8	-4.7	x	-7.1
CN(C)CCCNc1oc(-c2ccc(Cl)cc2)nc1C#N	x	12.2	22.5	x	12.3
c1ccc(-c2noc(-c3cccc4ccccc34)n2)nc1	x	-3.0	-6.3	x	-47.3
O=CNC1c2ccccc2CCc2ccccc21	0.0	61.3*	6.5	1.6	3.2
C[C@@H]1CN([C@H](C)CO)C(=O)CCCn2nncc2CO[C@@H]1CN(C)CC1CC1	0.3	x	x	x	0.9
O=C1NC(c2ccc(Br)cc2)Nc2sc3c(c21)CCC3 (stereo not drawn)	x	8.3	-13.7	7.6	2.9
CCCc1ccc(OCc2nc(-c3ccc(NC(=O)c4ccco4)cc3)no2)cc1	x	-0.5	69.0	x	62.1*
COc1ccc(/C=C/C(=O)Nc2ccccc2C(=O)O)cc1	0.0	2.9	2.9	-2.1	-19.8
C[C@@H]1CN([C@H](C)CO)C(=O)Cc2cc(NC(=O)Nc3ccccc3)ccc2O[C@H]1CN(C)C(=O)Nc1ccc(F)cc1	-1.3	x	x	x	0.9
O=C(Nc1nnc(-c2ccccc2F)s1)c1cccnc1	0.3	-2.2	48.0	-4.4	59.7*
CNC[C@H]1Oc2ccc(NC(=O)Nc3ccc4c(c3)OCO4)cc2CC(=O)N([C@@H](C)CO)C[C@@H]1C	-1.1	x	x	x	-2.1
CCCNC(=O)N(C)C[C@@H]1Oc2cc(C#CC(C)(C)O)ccc2S(=O)(=O)N([C@@H](C)CO)C[C@@H]1C	0.5	x	x	x	0.6
COc1ccc(NC(=S)N/C(=N/CS(=O)(=O)c2ccccc2)c2ccccc2)cc1	x	-6.0	21.3	37.2*	-3.1
O=C(Nc1ccc(CN2CCOCC2)cc1)c1ccc(Cl)cc1	0.0	2.2	47.0	11.6	44.4*
O=C(C[C@@H]1C=C[C@H](NC(=O)Nc2cc(F)ccc2F)[C@@H](CO)O1)Nc1ccccc1	-0.2	x	x	x	-6.1
Clc1ccc(-c2nc(Cc3ccccc3Cl)no2)cc1	x	-3.9	68.5	x	31.8
CCCNC(=O)c1n[nH]c(=O)c2ccccc12	x	-1.9	1.6	x	-4.9
CC(C)(C)n1ncc2c(=O)n(CC(=O)Nc3ccc(Cl)cc3)cnc21	x	-13.1	-6.6	x	2.1
CO[C@H]1CN(C)C(=O)c2cc(NC(=O)NC3CCCCC3)ccc2OC[C@H](C)N(C)C[C@H]1C	0.0	x	x	x	0.5
Cc1cccc(C)c1NC(=O)N1CCN(c2nc3ccccc3s2)CC1	x	-11.5	-8.5	1.7	47.8*
CCOc1ccccc1-n1nnnc1SCC(=O)OC	0.1	13.2	2.3	-0.9	10.3
C[C@@H]1CCCCO[C@@H](CN(C)C)[C@H](C)CN([C@@H](C)CO)C(=O)c2cc(NS(=O)(=O)c3cccs3)ccc2O1	0.2	x	x	x	1.1
O=C(c1ccc(F)cc1F)N1CCCC(c2nc(-c3cccs3)no2)C1 (stereo not drawn)	0.0	-13.4	1.9	-0.7	7.5

High-throughput results from PubChem.
